Measured values pooled from the literature.
Each line is one published result; the experiments were not run side by side.
Target: Vascular endothelial growth factor receptor 2 (KDR, Homo sapiens, UniProt P35968)
Read-out: enzyme activity
Mode: inhibitor

| SMILES | test | conditions | remaining activity |
| --- | --- | --- | --- |
| Cc1cnc(NC2CCOCC2)nc1-n1cnc(C(=O)NC(CN)c2cc(F)cc(Cl)c2)c1 (stereo not shown) | radiometric | 1 µM | 85% |
| COc1ccc(NC(=O)c2c(Nc3ccccc3)sc(C#N)c2NC(=O)CNc2ccc([N+](=O)[O-])cc2)cc1 |  | 0.1 µM | 86.1% |
| Cc1[nH]c(/C=C2\C(=O)Nc3ccc(F)cc32)c(C)c1C(=O)N[C@H]1CCN(C(=O)N(C)C)C1 |  | 0.1 µM | 10% |
| CC(C)(C)c1nc(-c2cccc(NS(=O)(=O)c3c(F)cccc3F)c2F)c(-c2ccnc(N)n2)s1 | radiometric | 1 µM | 82% |
| O=C(Nc1cnn(-c2csc(C(=O)NC3COC3)c2)c1)Nc1ccccc1Cl |  | 5 µM | 95.2% |
| CCN(CC)c1ccc(C2=NNC(=O)CC2C)cc1[N+](=O)[O-] (stereo not shown) |  | 10 µM | 99% |
| CC(C)(O)[C@H]1CC[C@H](Nc2ccc3ncc(-c4cccc(C(F)(F)F)c4)n3n2)CC1 |  | 1 µM | 91.5% |
| CCCOc1ccc(OC)c(F)c1C(=O)c1ccc(C(=O)N[C@@H]2CNC[C@H]2NC(=O)c2ccc3[nH]ncc3c2)cc1 |  | 10 µM | 74% |
| COc1ccc(NC(=O)c2c(Nc3ccccc3)sc(C#N)c2NC(=O)CNc2ccc(Cl)cc2)cc1 |  | 100 µM | 16.5% |
| O=C(Nc1cnn(-c2csc(C(=O)NC3COC3)c2)c1)Nc1c(F)cccc1Cl |  | 5 µM | 88.3% |
| COc1ccc(C=NNC(=O)c2sc(Nc3ccccc3)c(C(=O)Nc3ccc(OC)cc3)c2NC(C)=O)cc1 |  | 0.1 µM | 79.4% |
| COc1cc(Cl)c(C(=O)N[C@@H](CN[C@H]2CC[C@@H](N)CC2)Cc2ccc(C#N)cc2)cc1-c1ccc(CN[C@H](C)c2ccc(C)cc2)o1 |  | 1 µM | 82% |
| CC(C)(C)c1nc2c(s1)c1nc(N)ncc1c1ccc(NS(=O)(=O)c3c(F)cccc3F)c(F)c12 | radiometric | 1 µM | 95% |
